We go through four compounds from ChEMBL document CHEMBL1157131, “Antibiotic indole sesquiterpene alkaloid from Greenwayodendron suaveolens with a new natural product framework” (2010).

Converted amounts (≈) assume the structure as drawn. The source made the active and inactive calls.

The term MIC denotes the smallest concentration in the dilution series that meets the test's criterion for growth inhibition. A word on the MIC90: it is an inhibitory concentration at the 90% level, which refers to growth in some studies and to a panel of isolates in others. Low readings indicate greater potency, high ones weaker potency.

Test [1] deals with Staphylococcus aureus. As to the kind of experiment: Antimicrobial activity against cutaneous methicillin resistant Staphylococcus aureus isolate 108 expressing virulence gene system including PVL, bsaA and Agr genes after 24 hrs by broth microdilution method. It counts as functional. The note with it: isolate 108, 24 h. In a few lines: (§1)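 Clinical S. aureus isolates, first recovered from patient specimens on 5% sheep blood agar, tested by CLSI broth microdilution in cation-adjusted Mueller-Hinton broth. Initial inoculum 10^6 cfu/mL. After overnight incubation at 37 °C, MIC was read as the lowest concentration preventing visible growth. Overnight starter cultures were grown in TSB from frozen glycerol stocks.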

Test [2] concerns Staphylococcus aureus. As to the kind of experiment: Antimicrobial activity against cutaneous methicillin resistant Staphylococcus aureus isolate 148 expressing virulence gene system including PVL, ACME, bsaB and Agr genes after 24 hrs by broth microdilution method. The class given is functional. The note with it: isolate 148, 24 h. In a few lines: as §1
For orientation: Dilution methods test growth across graded concentrations, often in twofold steps.

The subject of test [3] is Staphylococcus aureus. As to the kind of experiment: Antimicrobial activity against methicillin sensitive Staphylococcus aureus ATCC 25923 after 24 hrs by broth microdilution method. It counts as functional. A digest of the protocol:
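Overnight culture diluted 1:100 in trypticase soy broth with 0.5% D-glucose and 3% NaCl, grown at 37 °C to OD600 0.4, then diluted 1:10. Compounds in DMSO diluted in medium, tested at a concentration series (3-6 wells per concentration); vancomycin positive control. Incubated 24 h at 37 °C; inhibition from OD600 change versus compound-free control wells.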

Test [4] has as its system Staphylococcus aureus. As to the kind of experiment: Antimicrobial activity against cutaneous methicillin resistant Staphylococcus aureus isolate 106 expressing virulence gene system including PVL, ACME, bsaB and Agr genes after 24 hrs by broth microdilution method. The class given is functional. To be noted: isolate 106, 24 h. In a few lines: as §1
Test [5] has as its system Staphylococcus aureus. As to the kind of experiment: Antimicrobial activity against invasive methicillin resistant Staphylococcus aureus isolate 194 expressing virulence gene system including PVL, ACME, bsaB and Agr genes after 24 hrs by broth microdilution method. It counts as functional. The note with it: isolate 194, 24 h. In a few lines:
as §1

For test [6], the system named is Staphylococcus aureus. As to the kind of experiment: Antimicrobial activity against cutaneous methicillin resistant Staphylococcus aureus isolate 107 expressing virulence gene system including PVL, ACME, bsaB and Agr genes after 24 hrs by broth microdilution method. It counts as functional. The note with it: isolate 107, 24 h. A digest of the protocol: as §1
Test [7] has as its system Staphylococcus aureus. The test can be described thus: Antimicrobial activity against cutaneous methicillin resistant Staphylococcus aureus isolate 111 expressing virulence gene system including PVL, ACME, bsaB and Agr genes after 24 hrs by broth microdilution method. The note with it: isolate 111, 24 h. It counts as functional. A digest of the protocol: as §1
Test [8] has as its system Staphylococcus aureus. As to the kind of experiment: Antimicrobial activity against clinical isolates of Staphylococcus aureus after 24 hrs by broth microdilution method.
In test [9] the test system is Staphylococcus aureus. The test can be described thus: Antimicrobial activity against invasive methicillin resistant Staphylococcus aureus isolate 186 expressing virulence gene system including PVL, bsaA and Agr genes after 24 hrs by broth microdilution method. The class given is functional. The note with it: isolate 186, 24 h. A digest of the protocol:
as §1

The test system of test [10] is Staphylococcus aureus. As to the kind of experiment: Antimicrobial activity against cutaneous methicillin sensitive Staphylococcus aureus isolate 109 expressing virulence gene system including PVL, bsaB and Agr genes after 24 hrs by broth microdilution method. The note with it: isolate 109, 24 h.
Test [11] has as its system Staphylococcus aureus. As to the kind of experiment: Antimicrobial activity against cutaneous methicillin resistant Staphylococcus aureus isolate 105 expressing virulence gene system including PVL, ACME, bsaB and Agr genes after 24 hrs by broth microdilution method. It counts as functional. The note with it: isolate 105, 24 h. In a few lines:
as §1

Test [12] has as its system Staphylococcus aureus. The test can be described thus: Antimicrobial activity against cutaneous methicillin resistant Staphylococcus aureus isolate 158 expressing virulence gene system including PVL, ACME, bsaB and Agr genes after 24 hrs by broth microdilution method. The class given is functional. To be noted: isolate 158, 24 h. In a few lines: as §1
Test [13] has as its system Staphylococcus aureus. As to the kind of experiment: Antimicrobial activity against cutaneous methicillin sensitive Staphylococcus aureus isolate 175 expressing virulence gene system including PVL, bsaB and Agr genes after 24 hrs by broth microdilution method. The class given is functional. To be noted: isolate 175, 24 h. In a few lines:
as §1

Test [14] deals with Staphylococcus aureus. As to the kind of experiment: Antimicrobial activity against cutaneous methicillin resistant Staphylococcus aureus isolate 295 expressing virulence gene system bsaB and Agr genes after 24 hrs by broth microdilution method. It counts as functional. The note with it: isolate 295, 24 h. A digest of the protocol: as §1

`C[C@@H]1CC[C@@H]2C(=CC[C@H](O)C2(C)C)[C@]1(C)Cc1c[nH]c2ccccc12` [POLYALTHENOL]: the MIC against Staphylococcus aureus [1] was 2 µg/mL (≈ 5.93 µM); against Staphylococcus aureus [2], 2 µg/mL (≈ 5.93 µM); against Staphylococcus aureus [3] (ATCC 25923, 24 h), 4 µg/mL (≈ 11.9 µM); with Staphylococcus aureus [4], 2 µg/mL (≈ 5.93 µM); against Staphylococcus aureus [5] it was 2 µg/mL (≈ 5.93 µM); with Staphylococcus aureus [6], 1 µg/mL (≈ 2.96 µM). For the same compound, the MIC in the test on Staphylococcus aureus [7] was determined as 2 µg/mL (≈ 5.93 µM); in the test on Staphylococcus aureus [9] it was 4 µg/mL (≈ 11.9 µM); against Staphylococcus aureus [10], 1 µg/mL (≈ 2.96 µM); against Staphylococcus aureus [11] it was 1 µg/mL (≈ 2.96 µM); against Staphylococcus aureus [12] it was 4 µg/mL (≈ 11.9 µM); in the test on Staphylococcus aureus [13] it was 4 µg/mL (≈ 11.9 µM). The MIC against Staphylococcus aureus [14] stood at 4 µg/mL (≈ 11.9 µM). Further, the MIC90 with Staphylococcus aureus [8] was found to be 4 µg/mL (≈ 11.9 µM).
Regarding `C[C@@H]1CCC2=C3[C@H](C[C@H](O)C2(C)C)c2[nH]c4ccccc4c2C[C@@]31C` [PENTACYCLINDOLE], the minimum inhibitory concentration (MIC) with Staphylococcus aureus [1] worked out at 8 µg/mL (≈ 23.8 µM); against Staphylococcus aureus [2], 8 µg/mL (≈ 23.8 µM); in the test on Staphylococcus aureus [3] (ATCC 25923, 24 h), 4 µg/mL (≈ 11.9 µM); in the test with Staphylococcus aureus [4], 8 µg/mL (≈ 23.8 µM); against Staphylococcus aureus [6] it was 8 µg/mL (≈ 23.8 µM); against Staphylococcus aureus [7], 8 µg/mL (≈ 23.8 µM). The MIC in the test with Staphylococcus aureus [9], in the test on Staphylococcus aureus [10], in the test with Staphylococcus aureus [11], with Staphylococcus aureus [12] and with Staphylococcus aureus [13] was 8 µg/mL (≈ 23.8 µM) each time. Besides, in the test with Staphylococcus aureus [8], the MIC90 is 8 µg/mL (≈ 23.8 µM).
Consider `CC(C)=C1CC[C@@H](C)[C@@](C)(Cc2c[nH]c3ccccc23)[C@@H]1CCCO`, for which the lowest concentration to inhibit growth with Staphylococcus aureus [3] (ATCC 25923, 24 h) (MIC) was 19 µg/mL (≈ 56 µM).
Regarding `COC(=O)CC[C@@H]1C(=C(C)C)CC[C@@H](C)[C@@]1(C)Cc1c[nH]c2ccccc12`, the MIC result in the test on Staphylococcus aureus [3] was “inactive”.
